Test results: ChEMBL document CHEMBL1155549, “Sialic acid-mimic peptides as hemagglutinin inhibitors for anti-influenza therapy” (J Med Chem, 2010)
Calls of active or inactive are those of the source. No cut-off for these calls is given here. Where a SMILES comes first, the peptide text is derived from it. The star is where a group is joined. Biotin = O=C1N[C@H]2[C@H](CS[C@H]2CCCCC(=O)*)N1

Legend:
[1] = (§1) Binding affinity to Influenza A virus (A/New Caledonia/20/1999 (H1N1)) hemagglutininin by avidin-biotin peroxidase complex method
Method in brief: (§2)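 HA was coated at 70 μg/mL overnight at 4 °C and blocked with 1% BSA/PBS. C-terminally biotinylated peptides (5-400 μM) were added for 2 h. After PBS washes, peroxidase-streptavidin was added for 1 h, and o-phenylenediamine colour was read as ΔA at 492 nm, in triplicate. Kd came from a Scatchard plot over 20-200 μM peptide.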

[2] = tested on: Influenza A virus (A/Wuhan/359/1995(H3N2)); assay: Binding affinity to Influenza A virus (A/Wuhan/359/1995 (H3N2)) hemagglutininin by scintillation proximity assay
[3] = (§3) Binding affinity to Influenza A virus (A/Wyoming/03/2003 (H3N2)) hemagglutininin by avidin-biotin peroxidase complex method; method in brief: as §2
[4] = tested on: Influenza A virus (A/New Caledonia/20/1999(H1N1)); assay: as §1; method in brief: as §2
[5] = tested on: Influenza A virus (A/Wyoming/03/2003(H3N2)); assay: as §3; method in brief: as §2

Compound	Kd [1] [µM]	Activity [2]	Kd [3] [µM]	Activity [4]	Activity [5]
H-ARLPRTMVHPKPAQP-NH2	31	Dose-dependent effect	22		
CSCC[C@H](NC(=O)[C@@H](NC(=O)[C@H](CCCNC(=N)N)NC(=O)[C@@H]1CCCN1C(=O)[C@H](CC(C)C)NC(=O)[C@H](CCCNC(=N)N)NC(=O)[C@H](C)N)[C@@H](C)O)C(=O)N[C@H](C(=O)N[C@@H](Cc1cnc[nH]1)C(=O)N1CCC[C@H]1C(=O)N[C@@H](C)C(=O)N1CCC[C@H]1C(=O)N[C@@H](C)C(=O)N[C@@H](CCC(N)=O)C(=O)N1CCC[C@H]1C(=O)N[C@@H](CCCCNC(=O)CCCC[C@@H]1SC[C@@H]2NC(=O)N[C@@H]21)C(N)=O)C(C)C (H-ARLPRTMVHPAPAQPK(Biotin)-NH2)				inactive	inactive
CC(C)C[C@H](NC(=O)[C@H](CCCNC(=N)N)NC(=O)[C@H](C)N)C(=O)N1CCC[C@H]1C(=O)N[C@@H](CCCNC(=N)N)C(=O)N[C@H](C(=O)N[C@@H](C)C(=O)N[C@H](C(=O)N[C@@H](Cc1cnc[nH]1)C(=O)N1CCC[C@H]1C(=O)N[C@@H](CCCCN)C(=O)N1CCC[C@H]1C(=O)N[C@@H](C)C(=O)N[C@@H](CCC(N)=O)C(=O)N1CCC[C@H]1C(=O)N[C@@H](CCCCNC(=O)CCCC[C@@H]1SC[C@@H]2NC(=O)N[C@@H]21)C(N)=O)C(C)C)[C@@H](C)O (H-ARLPRTAVHPKPAQPK(Biotin)-NH2)				inactive	inactive
CSCC[C@H](NC(=O)[C@@H](NC(=O)[C@@H]1CCCN1C(=O)[C@H](CO)NC(=O)[C@H](CC(C)C)NC(=O)[C@H](CCCNC(=N)N)NC(=O)[C@@H](C)N)[C@@H](C)O)C(=O)N[C@H](C(=O)N[C@@H](Cc1cnc[nH]1)C(=O)N1CCC[C@H]1C(=O)N[C@@H](CC(N)=O)C(=O)NCC(=O)N[C@@H](C)C(=O)N[C@@H](CCC(N)=O)C(=O)N1CCC[C@H]1C(=O)O)C(C)C		Active			
CSCC[C@H](NC(=O)[C@@H](NC(=O)[C@H](CCCNC(=N)N)NC(=O)[C@@H]1CCCN1C(=O)[C@H](CC(C)C)NC(=O)[C@H](C)NC(=O)[C@H](C)N)[C@H](C)O)C(=O)N[C@H](C(=O)N[C@@H](Cc1cnc[nH]1)C(=O)N1CCC[C@H]1C(=O)N[C@@H](CCCCN)C(=O)N1CCC[C@H]1C(=O)N[C@@H](C)C(=O)N[C@@H](CCC(N)=O)C(=O)N1CCC[C@H]1C(=O)N[C@@H](CCCCNC(=O)CCCC[C@@H]1SC[C@@H]2NC(=O)N[C@@H]21)C(N)=O)C(C)C				inactive	inactive
CSCC[C@H](NC(=O)[C@@H](NC(=O)[C@H](CCCNC(=N)N)NC(=O)[C@@H]1CCCN1C(=O)[C@H](C)NC(=O)[C@H](CCCNC(=N)N)NC(=O)[C@H](C)N)[C@@H](C)O)C(=O)N[C@H](C(=O)N[C@@H](Cc1cnc[nH]1)C(=O)N1CCC[C@H]1C(=O)N[C@@H](CCCCN)C(=O)N1CCC[C@H]1C(=O)N[C@@H](C)C(=O)N[C@@H](CCC(N)=O)C(=O)N1CCC[C@H]1C(=O)N[C@@H](CCCCNC(=O)CCCC[C@@H]1SC[C@@H]2NC(=O)N[C@@H]21)C(N)=O)C(C)C (H-ARAPRTMVHPKPAQPK(Biotin)-NH2)				inactive	inactive
